Test results taken from ChEMBL document CHEMBL2157987, “Benzimidazole bearing oxadiazole and triazolo-thiadiazoles nucleus: design and synthesis as anticancer agents” (2012).

Tests used:
Assay type in all cases: functional
U-251 = assay: Cytotoxicity against human U251 cells after 48 hrs by SRB assay; settings: U-251, 48 h
Summary of the method: (§1)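 Cells were grown in RPMI 1640 with 5% FBS and 2 mM L-glutamine, then held 24 h at 37 °C and 5% CO2 before dosing. TCA-fixed time-zero plates were kept. Compound was dissolved in DMSO and given at five 10-fold dilutions for 48 h. Cells were fixed with cold TCA (10% final), stained with 0.4% SRB and read at 515 nm. GI50, TGI and LC50 came from Ti/Tz/control growth formulas.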

HCC 2998 = assay: Cytotoxicity against human HCC2998 cells after 48 hrs by SRB assay; settings: HCC 2998, 48 h
Summary of the method: (§2)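 Five-dose NCI-60 panel screen: cells grown in RPMI 1640 with 5% FBS and 2 mM L-glutamine, preincubated 24 h at 37 °C, 5% CO2. Five 10-fold dilutions, 0.01–100 µM, applied for 48 h. Fixed with cold TCA (10% final), stained with 0.4% SRB, absorbance read at 515 nm. GI50, TGI and LC50 were taken from log concentration versus % growth curves using time-zero plates.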

MDA-MB-231 = assay: Cytotoxicity against human MDA-MB-231 cells after 48 hrs by SRB assay; settings: MDA-MB-231, 48 h; summary of the method: as §2
UACC-257 = assay: Cytotoxicity against human UACC257 cells after 48 hrs by SRB assay; settings: UACC-257, 48 h; summary of the method: as §1
SF-539 = assay: Cytotoxicity against human SF539 cells after 48 hrs by SRB assay; settings: SF-539, 48 h; summary of the method: as §2
HT-29 = assay: Cytotoxicity against human HT-29 cells after 48 hrs by SRB assay; settings: HT-29, 48 h; summary of the method: as §2
M14 = assay: Cytotoxicity against human M14 cells after 48 hrs by SRB assay; settings: M14, 48 h; summary of the method: as §2
A498 = assay: Cytotoxicity against human A498 cells after 48 hrs by SRB assay; settings: A498, 48 h; summary of the method: as §2
MDA-MB-435 [1] = assay: Cytotoxicity against human MDA-MB-435 cells after 48 hrs by SRB assay; settings: MDA-MB-435, 48 h; summary of the method: as §2
NCI-H23 = assay: Cytotoxicity against human NCI-H23 cells after 48 hrs by SRB assay; settings: NCI-H23, 48 h; summary of the method: as §2
CAKI-1 = assay: Cytotoxicity against human Caki1 cells after 48 hrs by SRB assay; settings: CAKI-1, 48 h; summary of the method: as §2
CCRF-CEM = assay: Cytotoxicity against human CCRF-CEM cells after 48 hrs by SRB assay; summary of the method: as §2
MCF7 = assay: Cytotoxicity against human MCF7 cells after 48 hrs by SRB assay; settings: MCF7, 48 h; summary of the method: as §2
RPMI-8226 = assay: Cytotoxicity against human RPMI8226 cells after 48 hrs by SRB assay; settings: RPMI-8226, 48 h; summary of the method: as §2
UACC-62 = assay: Cytotoxicity against human UACC62 cells after 48 hrs by SRB assay; settings: UACC-62, 48 h; summary of the method: as §1
Malme-3M = assay: Cytotoxicity against human MALME-3M cells after 48 hrs by SRB assay; summary of the method: as §2
SK-MEL-5 = assay: Cytotoxicity against human SK-MEL-5 cells after 48 hrs by SRB assay; settings: SK-MEL-5, 48 h; summary of the method: as §2
SK-OV-3 = assay: Cytotoxicity against human SKOV3 cells after 48 hrs by SRB assay; settings: SK-OV-3, 48 h; summary of the method: as §2
MDA-MB-435 [2] = assay: Cytotoxicity against human MDA-MB-435 cells assessed as cell growth at 10 uM after 48 hrs by SRB assay; settings: MDA-MB-435, 48 h, read-out: Activity
Summary of the method: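 NCI single-dose screen at 10 µM. Cells were incubated 48 h and the end point was read by sulforhodamine B protein staining. Results are given as percent growth of treated cells relative to untreated controls. Growth of 32% or less was counted as active.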

K562 = assay: Cytotoxicity against human K562 cells after 48 hrs by SRB assay; settings: K562, 48 h; summary of the method: as §2
MOLT-4 = assay: Cytotoxicity against human MOLT4 cells after 48 hrs by SRB assay; settings: MOLT-4, 48 h; summary of the method: as §2
[3] = read-out: LC50 (the source's name)
[4] = read-out: pLC50 (the source's name) (converted)

SMILES: Nc1cc(Br)c(-c2nnc(CCC(=O)c3nc4ccccc4[nH]3)o2)c(Br)c1
- GI50 (U-251): 3.47 µM
- CC50 (U-251; [3]): > 100 µM
- TGI (U-251; read-out: TGI): > 100 µM
- CC50 (U-251; [4]): > 100 µM
- TGI (U-251; read-out: pTGI): > 100 µM
- GI50 (HCC 2998): 11 µM
- CC50 (HCC 2998; [3]): > 100 µM
- TGI (HCC 2998; read-out: TGI): 42.5 µM
- CC50 (HCC 2998; [4]): > 100 µM
- TGI (HCC 2998; read-out: pTGI (converted)): 42.7 µM
- GI50 (MDA-MB-231): 10.2 µM
- LC50 (MDA-MB-231; read-out: LC50): > 100 µM
- TGI (MDA-MB-231; read-out: TGI): 86.8 µM
- LC50 (MDA-MB-231; read-out: pLC50 (converted)): > 100 µM
- TGI (MDA-MB-231; read-out: pTGI (converted)): 87.1 µM
- GI50 (UACC-257): 7.59 µM
- CC50 (UACC-257; [3]): > 100 µM
- TGI (UACC-257; read-out: TGI): > 100 µM
- CC50 (UACC-257; [4]): > 100 µM
- TGI (UACC-257; read-out: pTGI): > 100 µM
- GI50 (SF-539): 17.4 µM
- CC50 (SF-539; [3]): > 100 µM
- TGI (SF-539; read-out: TGI): 60.8 µM
- CC50 (SF-539; [4]): > 100 µM
- TGI (SF-539; read-out: pTGI (converted)): 60.3 µM
- GI50 (HT-29): 19.1 µM
- CC50 (HT-29; [3]): > 100 µM
- TGI (HT-29; read-out: TGI): 83.5 µM
- CC50 (HT-29; [4]): > 100 µM
- TGI (HT-29; read-out: pTGI (converted)): 83.2 µM
- GI50 (M14): 17.4 µM
- CC50 (M14; [3]): > 100 µM
- TGI (M14; read-out: TGI): 55.5 µM
- CC50 (M14; [4]): > 100 µM
- TGI (M14; read-out: pTGI (converted)): 55 µM
- GI50 (A498): 0.661 µM
- CC50 (A498; [3]): > 100 µM
- TGI (A498; read-out: TGI): 10.5 µM
- CC50 (A498; [4]): > 100 µM
- TGI (A498; read-out: pTGI (converted)): 10.5 µM
- GI50 (MDA-MB-435 [1]): 1.55 µM
- CC50 (MDA-MB-435 [1]; [3]): 8.83 µM
- TGI (MDA-MB-435 [1]; read-out: TGI): 3.71 µM
- CC50 (MDA-MB-435 [1]; [4]): 8.91 µM
- TGI (MDA-MB-435 [1]; read-out: pTGI (converted)): 3.72 µM
- GI50 (NCI-H23): 3.24 µM
- CC50 (NCI-H23; [3]): > 100 µM
- TGI (NCI-H23; read-out: TGI): 36.4 µM
- CC50 (NCI-H23; [4]): > 100 µM
- TGI (NCI-H23; read-out: pTGI (converted)): 36.3 µM
- GI50 (CAKI-1): 20 µM
- LC50 (CAKI-1; read-out: LC50): > 100 µM
- TGI (CAKI-1; read-out: TGI): > 100 µM
- LC50 (CAKI-1; read-out: pLC50 (converted)): > 100 µM
- TGI (CAKI-1; read-out: pTGI): > 100 µM
- GI50 (CCRF-CEM): 3.8 µM
- CC50 (CCRF-CEM; [3]): > 100 µM
- TGI (CCRF-CEM; read-out: TGI): > 100 µM
- CC50 (CCRF-CEM; [4]): > 100 µM
- TGI (CCRF-CEM; read-out: pTGI): > 100 µM
- GI50 (MCF7): 3.09 µM
- CC50 (MCF7; [3]): > 100 µM
- TGI (MCF7; read-out: TGI): > 100 µM
- CC50 (MCF7; [4]): > 100 µM
- TGI (MCF7; read-out: pTGI): > 100 µM
- GI50 (RPMI-8226): 4.17 µM
- CC50 (RPMI-8226; [3]): > 100 µM
- TGI (RPMI-8226; read-out: TGI): > 100 µM
- CC50 (RPMI-8226; [4]): > 100 µM
- TGI (RPMI-8226; read-out: pTGI): > 100 µM
- GI50 (UACC-62): 5.37 µM
- CC50 (UACC-62; [3]): > 100 µM
- TGI (UACC-62; read-out: TGI): > 100 µM
- CC50 (UACC-62; [4]): > 100 µM
- TGI (UACC-62; read-out: pTGI): > 100 µM
- GI50 (Malme-3M): 2.04 µM
- CC50 (Malme-3M; [3]): > 100 µM
- TGI (Malme-3M; read-out: TGI): 17.2 µM
- CC50 (Malme-3M; [4]): > 100 µM
- TGI (Malme-3M; read-out: pTGI (converted)): 17.4 µM
- GI50 (SK-MEL-5): 14.1 µM
- CC50 (SK-MEL-5; [3]): > 100 µM
- TGI (SK-MEL-5; read-out: TGI): > 100 µM
- CC50 (SK-MEL-5; [4]): > 100 µM
- TGI (SK-MEL-5; read-out: pTGI): > 100 µM
- GI50 (SK-OV-3): 22.4 µM
- LC50 (SK-OV-3; read-out: LC50): > 100 µM
- TGI (SK-OV-3; read-out: TGI): 80.5 µM
- LC50 (SK-OV-3; read-out: pLC50 (converted)): > 100 µM
- TGI (SK-OV-3; read-out: pTGI (converted)): 81.3 µM
- growth at 10 µM (MDA-MB-435 [2]): 5.71%
- GI50 (K562): 2.88 µM
- CC50 (K562; [3]): > 100 µM
- TGI (K562; read-out: TGI): > 100 µM
- CC50 (K562; [4]): > 100 µM
- TGI (K562; read-out: pTGI): > 100 µM
- GI50 (MOLT-4): 4.9 µM
- CC50 (MOLT-4; [3]): > 100 µM
- TGI (MOLT-4; read-out: TGI): > 100 µM
- CC50 (MOLT-4; [4]): > 100 µM
- TGI (MOLT-4; read-out: pTGI): > 100 µM
